Laboratory results as given in paper PMC11571122 (RSC Advances, 2024).

Key:
[1] = molecular target: human Gal-1 (Homo sapiens, UniProt P09382); assay: Fluorescence spectroscopy binding constant, Gal-1; settings: for Gal-1 Ka: fluorescence, modified Stern–Volmer plot, 25 mM Tris-HCl pH 8
Outline: (§1)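 Human Gal-1 was cloned into pET-28a(+), expressed in E. coli BL21(DE3) and purified by Ni2+-NTA. Gal-3 and LdPase were produced similarly. Buffers: Gal-1 and Gal-3 in 25 mM Tris-HCl pH 8; LdPase in sodium phosphate pH 7. Intrinsic emission was scanned 300–400 nm (excitation 280 nm, 100 nm min−1) across ligand concentrations. Ka came from a modified Stern–Volmer plot of the log quenching term (F0 = no ligand, F = with ligand) versus log ligand concentration.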

[2] = molecular target: human Gal-3 (Homo sapiens, UniProt P17931); assay: Fluorescence spectroscopy binding constant, Gal-3; settings: for binding to Gal-3 compared to Gal-1: fluorescence spectroscopy; for Gal-3 Ka: fluorescence, 25 mM Tris-HCl pH 8
human Gal-3, sequence (P17931 whole entry): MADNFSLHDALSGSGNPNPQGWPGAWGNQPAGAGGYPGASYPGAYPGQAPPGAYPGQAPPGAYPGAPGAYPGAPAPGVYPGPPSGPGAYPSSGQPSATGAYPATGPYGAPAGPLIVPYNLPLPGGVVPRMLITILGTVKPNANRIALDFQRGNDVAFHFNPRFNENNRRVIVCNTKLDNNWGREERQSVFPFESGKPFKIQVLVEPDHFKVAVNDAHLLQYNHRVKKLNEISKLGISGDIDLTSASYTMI
Outline: as §1

[3] = test system: Gal-1; assay: Gal-1 ELISA enzymatic assay; assay type: cell-based, human; settings: 20 μM, 24 h, HCT-116 cells
Outline: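 HCT-116 cells were treated with test compound at 20 μM for 24 h, and the secreted-protein supernatant was collected. Equal amounts were diluted 2-fold in calibrator diluent and incubated 2 h at room temperature with shaking on human Gal-1 ELISA plates (commercial kit, manufacturer's protocol), then washed. HRP-conjugated Gal-1 polyclonal antibody was added for 2 h, then substrate for 30 min, then stop solution. Absorbance was read at 450 nm.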

[4] = test system: Leishmania donovani phosphatase (LdPase); assay: Fluorescence spectroscopy binding, LdPase
Outline: as §1

human Gal-1, sequence (P09382 whole entry): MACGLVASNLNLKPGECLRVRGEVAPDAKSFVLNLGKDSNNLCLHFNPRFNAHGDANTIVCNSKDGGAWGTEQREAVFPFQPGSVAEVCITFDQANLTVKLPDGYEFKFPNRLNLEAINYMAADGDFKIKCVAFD

Row | Substance | Gal-1 Ka [1] | Gal-1 binding constant (Ka) ([1]; fluorescence spectroscopy) [M⁻¹] | binding to Gal-3 compared to Gal-1 [2] | Gal-3 Ka [2] | binding to LdPase [4] | % Inhibition (EA) [3] [%]
1 | 2-(4-(4-Nitrophenyl)piperazin-1-yl)-N-(5-(2-oxo-2H-chromen-3-yl)thiazol-2-yl)acetamide [Compound 10h] | – | – | – | – | – | <10
2 | 2-(4-Methylpiperidin-1-yl)-N-(5-(2-oxo-2H-chromen-3-yl)thiazol-2-yl)acetamide [Compound 10i] | – | – | – | – | – | <10
3 | N-(5-(2-Oxo-2H-chromen-3-yl)thiazol-2-yl)-2-(4-phenylpiperazin-1-yl)acetamide [Compound 10d] | 6.6 10^4 M^−1 | – | – | – | – | 56.73 ± 2.13
4 | N-(5-(2-Oxo-2H-chromen-3-yl)thiazol-2-yl)-2-(piperazin-1-yl)acetamide [Compound 10a] | 8.8 10^4 M^−1 | – | – | – | – | 58.19 ± 1.12

Continued, in another order:

Row | Gal-1 Ka [1] | Gal-1 binding constant (Ka) ([1]; fluorescence spectroscopy) [M⁻¹] | binding to Gal-3 compared to Gal-1 [2] | Gal-3 Ka [2] | binding to LdPase [4] | Substance | % Inhibition (EA) [3] [%]
5 | 6.5 10^4 M^−1 | – | – | – | – | 2-(2,6-Dimethylmorpholino)-N-(5-(2-oxo-2H-chromen-3-yl)thiazol-2-yl)acetamide [Compound 10e] | –
6 | 4.1 10^4 M^−1 | – | – | – | – | 2-(4-(2-Hydroxyethyl)piperazin-1-yl)-N-(5-(2-oxo-2H-chromen-3-yl)thiazol-2-yl)acetamide [Compound 10c] | –
7 | 9.8 10^4 M^−1 | 98000 | significantly lower binding | 1.0 10^−6 M^−1 | no detectable binding | 2-(4-(2-Methoxyphenyl)piperazin-1-yl)-N-(5-(2-oxo-2H-chromen-3-yl)thiazol-2-yl)acetamide [Compound 10g] | 58.19 ± 3.28
8 | 2.1 10^4 M^−1 | – | – | – | – | 2-(4-Ethylpiperazin-1-yl)-N-(5-(2-oxo-2H-chromen-3-yl)thiazol-2-yl)acetamide [Compound 10b] | –
9 | 9.3 10^4 M^−1 | – | significantly lower binding | 1.1 10^−6 M^−1 | no detectable binding | N-(5-(2-Oxo-2H-chromen-3-yl)thiazol-2-yl)-2-(4-(pyridin-2-yl)piperazin-1-yl)acetamide [Compound 10f] | 80.57 ± 1.77
